Sampled rows, rich in hits. Any-hit rate of the full collection: about 12%.
b-catenin transl: alters nuclear translocation of beta-catenin in HeLa cells; immunofluorescence imaging; nuclear translocation activity, % at 5 µM; 190,000 tested, 0.3% active; AID 1665;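 active means nuclear translocation activity above 50% at 5 µM, with a well cell count of 50 or more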;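 further: per-cell ratio of nuclear to cytoplasmic median beta-catenin stain intensity; plate controls were DMSO negative control for no effect and GSK-3 inhibitor IX positive control for full effect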
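assay system = human HeLa cells, endogenous beta-catenin | times = compound treatment 24 h, 37°C, 5% CO2 | detection = Anti-beta-catenin immunofluorescence on PFA-fixed, Triton-permeabilized cells, DAPI nuclei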
CHOP inh: blocks CHOP induction under ER stress. CHO-K1 CHOP-promoter luciferase, tunicamycin-induced, 15-18 h. inhibition, % at 10 µM. 220,000 tested, 3.8% active. AID 2732;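 active means compounds that reduced the stress-induced luciferase reporter signal by more than about 70% of percent inhibition, limit read from the data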;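 further: 0% = tunicamycin plus vehicle and 100% = wells without tunicamycin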
MT stabilizer: microtubule stabilization, imaging screen | HeLa tubulin immunostaining HCS, 24 h; share of cells brighter than vehicle mean+2SD | 200,000 tested, 0.83% active | % tubulin-high responders, % at 10 µM;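 active means plate Z-score above 3 for both tubulin-high and condensed-nucleus cell shares, with cell loss under 80%, at 10 µM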;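 further: anti alpha tubulin signal scored within the nucleus-defined area of each cell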
L major viab: inhibitors of Leishmania major promastigote growth; Leishmania major promastigotes, resazurin fluorescence viability; inhibition, % at 10 µM; 200,000 tested, 9% active; in the data active means inhibition above about 50%;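 further: promastigotes grown with compound for 44 hours at 28 °C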
Autophagy HCS: modulators of autophagy; MEF GFP-LC3 puncta imaging; test concentration mostly 10 µM; calls only at 10 µM (by protocol); 190,000 tested, 0.98% active; AID 463193;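 active means percentage of spot-positive cells more than 3 SD above its plate mean, without a fluorescence outlier flag or 80% toxicity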;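 further: spot-positive cell cutoff set from DMSO-treated cells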
Dynein cargo inh: blocks dynein driven cargo transport along microtubules | 3617.4 mouse cells, GR-EGFP nuclear translocation imaging; test concentration mostly 20 µM; stimulated with dexamethasone, 1 µM; active compounds read low | 220,000 tested, 0.47% active | z-score, hits read low;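 active means plate z-score of nuclear minus cytoplasmic receptor signal below a set negative limit, without overly bright fluorescence or cell loss, cut at about -3.5 in these data, passing the limit was not always enough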;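 further: z-score of nuclear minus cytoplasmic ring GR-EGFP intensity difference per well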
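Also added: dexamethasone, 1.0 µM final. Medium: tet-free, stripped-serum medium. Detection: fixed, Hoechst-stained cells imaged at 10x for EGFP. Read-out: nuclear-to-cytoplasmic GR-EGFP distribution per well. Times: induction 48 h, compound 1 h, agonist 30 min.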
Active calls of the source: *; i = inactive; nt = no result shown; + = active, no number.

SMILES	b-catenin transl	CHOP inh	MT stabilizer	L major viab	Autophagy HCS	Dynein cargo inh
OC1CCCN(CC(O)COC(c2ccccc2)c2ccccc2)C1 (stereo unspecified)	0.4	0.9	nt	nt	nt	-0.243
CCn1c2ccccc2c2cc(NC(=O)c3cccc(OC)c3)ccc21	-1.4	-11.5	30.8*	14.0	i	-0.285
Oc1nc(Nc2cccc(Cl)c2)sc1/C=C1\C=Nc2ccccc21	1.0	78.8*	18.3*	-2.8	i	0.156
Clc1ccc(OCCn2ccnc2)c(Br)c1	nt	12.3	2.3	30.9	i	0.0722
O=C(NCc1ccco1)c1ccc([N+](=O)[O-])o1	7.5	-8.2	3.1	62.5*	i	-1.24
O=c1[nH]c(=O)c2nc3c4ccccc4c4ccccc4c3nc2[nH]1	3.7	77.6*	2.2	5.7	i	0.418
Cc1ccsc1CN1CC(=O)N(c2c(C)cccc2C)C1=S	nt	25.9	4.9	53.4*	i	-0.646
COCCn1c(=O)c2ccccc2c2ccccc2c1=O	-1.5	12.6	5.2	-1.4	i	1.56
Cc1ccc(NS(=O)(=O)c2ccc(C3CCCCC3)cc2)cc1	1.4	95.2*	4.0	12.6	i	-0.662
COc1ccc(N2CCN(C(=O)c3cc4c(-c5cccc(OC)c5)nn(C)c4s3)CC2)cc1	0.2	20.6	3.9	61.9*	+	0.121
O=C(O)c1ccccc1CSc1nc2ccccc2n1Cc1ccccc1C(=O)O	-0.6	7.8	2.1	-8.2	i	-0.272
COc1ccc(CCn2c(-n3nc(C)cc3C)nc3c2c(=O)[nH]c(=O)n3C)cc1	nt	nt	26.7	-1.8	+	-0.358
Cc1ccc(Cn2c(=S)[nH]c3ccc(N4CCOCC4)cc3c2=O)o1	nt	-127.3	2.1	-9.6	i	-2.79
Cc1ccc(-n2c(C)cc(/C=N/NC(N)=S)c2C)cc1	-0.5	-4.3	2.8	100.2*	i	0.0654
Cn1c(=O)oc2cc(S(=O)(=O)NCc3ccccc3)ccc21	nt	24.1	0.9	-6.1	i	-0.536
Cc1ccc(S(=O)(=O)N(Cc2ccc(Cl)cc2)c2ccccc2C(=O)NCc2ccco2)cc1	0.2	13.7	4.2	58.1*	i	1
CCOc1ccccc1N=C1SC(CC(=O)Nc2ccc(OC)cc2OC)C(=O)N1CCC1=CCCCC1 (stereo unspecified)	0.5	46.3	3.6	80.3*	i	-0.609
COc1ccc(NC(=O)/C(C#N)=C/c2ncc([N+](=O)[O-])n2C)c(OC)c1	-1.4	-37.3	nt	nt	nt	1.1
Cc1ccc(S(=O)(=O)N(C)C)cc1NC(=O)c1ccncc1	-2.6	4.4	5.1	-4.3	i	0.602
CN(C)CC(=O)c1ccc(-c2ccccc2)cc1	-1.8	26.9	4.3	86.3*	i	-0.08
CCOc1ccc2[nH]c(=O)c(CN(CC3COCCO3)C(=O)c3ccc(C)cc3)cc2c1 (stereo unspecified)	-1.5	13.5	1.7	93.2*	i	-0.287
Cc1ccc(-c2[nH]c3ccccc3c2C(C[N+](=O)[O-])c2ccco2)cc1 (stereo unspecified)	2.7	88.7*	1.9	7.1	i	-1
NNC(=O)c1ccc(CN2CCCCC2)o1	-0.7	8.9	3.8	3.6	i	1.78
CCOC(=O)c1c(NC(=O)C2COc3ccccc3O2)sc2c1CC(C)(C)NC2(C)C (stereo unspecified)	-1.7	9.3	3.1	99.0*	i	-0.229
Cc1cc(/C=C(\C#N)C(=O)NCc2cccs2)c(C)n1-c1ccccc1F	-0.8	32.6	10.2	13.0	i	-1
SMILES	b-catenin transl	CHOP inh	MT stabilizer	L major viab	Autophagy HCS	Dynein cargo inh
Cc1ccc(Nc2nc(C)c(CCC(C)C)c(=O)[nH]2)cc1	-0.5	78.0*	4.6	19.9	i	-0.417
O=C1NC(=O)/C(=C/C(=O)N2CCOCC2)S1	1.2	-3.6	1.6	-7.1	i	-0.326
COc1ccccc1OCC(=O)Nc1ccc(S(=O)(=O)Nc2nc(C)cc(C)n2)cc1	0.5	17.7	2.2	-3.6	i	-0.539
CCN1/C(=C2/SC(=S)NC2=O)Sc2ccccc21	-0.2	-5.5	8.7	76.5*	i	1.21
CCn1c(O)c(N=NC(=O)CNc2cccc(C)c2)c2ccccc21	-2.2	12.4	3.8	-3.2	i	-0.0311
CCCSc1nc(=S)n(Cc2ccccc2)c(C)c1C(C)=O	-8.3	7.0	4.6	11.9	i	-0.184
O=S(=O)(NC1c2cccc3cccc(c23)C1Sc1ncccn1)c1ccc(Cl)cc1 (stereo unspecified)	-0.6	-2.2	1.5	83.2*	i	-0.198
Cc1cccc2nc(CSc3nnc(N)s3)cn12	-0.2	6.2	0.8	1.9	i	-0.427
COC(=O)CSc1nnc(-c2ccc(S(=O)(=O)NCc3ccccc3Cl)cc2)o1	-3.2	6.2	1.7	-2.4	i	1.32
Cc1cc(NC(=S)NC(=O)/C=C/c2ccc(S(=O)(=O)N3CCOCC3)cc2)ccc1Br	-3.3	17.3	8.8	44.8	i	-1.3
CCOC(=O)C1=C(C)N(C)C(C)=C(C(=O)OCC)C1c1ccc(C(=O)OC)cc1	-1.8	28.4	0.9	37.9	i	-0.134
CCCc1nc2oc3c(NCCN(C)C)ncnc3c2c2c1CCCC2	8.1	7.4	5.3	100.6*	i	-0.459
S=C(NCCc1ccc(Cl)cc1)NC1CC1	0.8	10.2	1.5	1.0	i	0.985
O=C1/C(=C/c2ccc([N+](=O)[O-])cc2)C=C(c2ccccc2)N1c1ccccc1	-1.3	-1.9	0.4	-3.0	i	-0.338
Fc1cccc2sc(Nc3nnc(-c4ccccc4)o3)nc12	0.6	-67.1	4.7	83.4*	i	-0.29
COC(=O)[C@]12C(=O)C(C)=C(O)[C@@]1(C)C(C)=CC1[C@@]34CC[C@@H](OC(C)=O)C(C)(C)C3C(C[C@]12C)OC4=O (stereo partly specified)	2.9	-6.3	nt	nt	nt	0.0562
O=C(Nc1cccc(F)c1)c1ccccc1	-2.6	2.1	2.7	42.3	i	1.26
COCCN(C(=O)CSc1nc2ccccc2c(=O)n1CCOC)c1c(N)n(Cc2ccccc2)c(=O)[nH]c1=O	-2.1	-22.5	0.9	1.0	i	-1
CC(C)(C)SCCNC(=O)CN(c1ccccc1)S(=O)(=O)c1ccc(F)cc1	-0.1	6.7	2.4	-1.2	i	-0.153
COc1cc(Cl)c(C)cc1NC(=S)NN	-3.1	-1.2	2.9	-9.6	i	-0.252
COc1ccc(CCn2c(N)c(C#N)c3nc4ccccc4nc32)cc1OC	nt	5.3	17.5	91.4*	i	0.321
CCC(C)c1ccc(NC(=O)CN(C)CC(=O)Nc2cccc(OC)c2)cc1 (stereo unspecified)	-0.3	15.3	7.6	9.2	i	-0.0754
CC(C)[C@H](NC(=O)OC(C)(C)C)c1nnc(SCC(=O)Nc2ccc(Br)cc2)o1	-0.2	73.2*	3.1	-1.7	i	0.908
O=C(CSc1nnc(-c2n[nH]c3ccccc23)n1-c1ccccc1)Nc1ccccc1Cl	-2.8	36.3	2.7	60.4*	i	0.594
CCN(CC)S(=O)(=O)c1ccc(N2CCOCC2)c(NC(=O)c2cnccn2)c1	-1.9	-16.5	3.2	1.5	i	-0.843
O=C(CSC1CN(C(c2ccccc2)c2ccccc2)C1)N/N=C/c1ccccc1	2.6	7.2	nt	nt	nt	0.121
CC(=O)N[C@@H](C)C(=O)OC(C)C(=O)Nc1cccc([N+](=O)[O-])c1 (stereo partly specified)	-1.0	23.3	3.0	-1.2	i	-0.692

Compound activity as filed in PubChem BioAssay.
